Active and inactive are the calls of the source. The calls are words filed in the database; no cut-off is given here.
Key:
[1] = Stability in CD-1 mouse liver S9 fraction assessed as parent compound remaining at 50 uM measured after 60 mins by HPLC-UV analysis; assay type: ADME, subcellular; settings: read-out: Stabilty
In short: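 Incubated in mouse liver MLS9 fraction supplemented with NADPH. Residual parent substrate measured after 1 h. Three independent experiments, mean ± SEM.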

[2] = tested on: HEK; experiment: Inhibition of SOCE channel in tBhQ-treated HEK cells assessed as reduction in calcium entry by measuring residual activity at 10 uM preincubated for 600 secs followed by calcium addition by Fura-2 AM by fluorescence microscopic analysis relative to control; assay type: cell-based; settings: Homo sapiens, time 600.0 sec
In short: (§1)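 HEK cells; intracellular Ca2+ stores emptied with tBhQ (50 μM) in the presence of compound at 10 μM. After 600 s, Ca2+ added and intracellular Ca2+ followed by Fura-2 fluorescence microscopy. SOCE given as percent activity vs control; peak amplitude, AUC and slope of the Ca2+ rise evaluated. Traces average 200 cells over three independent experiments; Mann–Whitney U test vs control.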

[3] = Cytotoxicity against HEK cells assessed as cell viability at 10 uM measured after 24 hrs by MTT assay relative to control; assay type: cell-based; settings: human, read-out: Activity
In short: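 MTT viability assay in HEK cells with compound at 10 μM.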

[4] = tested on: HEK; experiment: Activation of SOCE channel in tBhQ-treated HEK cells assessed as increase in AUC of calcium entry at 10 uM preincubated for 600 secs followed by calcium addition by Fura-2 AM by fluorescence microscopic analysis; assay type: cell-based; settings: Homo sapiens, filed as activator, time 600.0 sec; in short: as §1
[5] = tested on: HEK; experiment: Activation of SOCE channel in […] assessed as increase in calcium entry in resting cells at 10 uM […] by Fura-2 AM by fluorescence microscopic analysis; assay type: cell-based; settings: Homo sapiens
[6] = Stability in CD-1 mouse liver microsomes assessed as parent compound remaining at 50 uM measured after 60 mins by HPLC-UV analysis; assay type: ADME, Microsome; settings: read-out: Stabilty

| remaining at 1 h, 50 µM [1] [%] | SMILES | other results |
| --- | --- | --- |
| 74 | CCCC(C)OC(=O)c1cnn(-c2ccc(-n3cc(-c4cccc(C(=O)O)c4)nn3)cc2)c1C(F)(F)F (stereo not drawn) |  |
| 43 | CCOC(=O)c1cnn(-c2ccc(NC(=O)C(Cl)=C(Cl)Cl)cc2)c1C(F)(F)F |  |
|  | Cc1noc(-c2cnn(-c3ccc(NC(=O)c4ccco4)cc3)c2C(F)(F)F)n1 | Activity [2]: 61.1% |
| 99 | Cc1noc(-c2cnn(-c3ccc(NC(=O)c4c(C)noc4C)cc3)c2C(F)(F)F)n1 |  |
| > 99 | Cc1noc(-c2cnn(-c3ccc(NC(=O)c4ccc([N+](=O)[O-])cc4)cc3)c2C(F)(F)F)n1 |  |
| 91 | CCCCCC(=O)Nc1ccc(-n2ncc(-c3nc(C)no3)c2C(F)(F)F)cc1 | viability at 24 h, 10 µM [3]: 88.5%; Activity [4]: Active; Activity [5]: inactive |
| 73 | Cc1noc(-c2cnn(-c3ccc(NC(=O)c4ccc(C#N)c(F)c4)cc3)c2C(F)(F)F)n1 |  |
|  | COc1ccc(OC)c(-c2ccc(NC(=O)c3ccncc3F)cc2)c1 | remaining at 1 h, 50 µM [6]: 15% |
| > 99 | Cc1noc(-c2cnn(-c3ccc(NC(=O)c4c(F)cccc4F)cc3)c2C(F)(F)F)n1 |  |
| 76 | Cc1ccc(S(=O)(=O)Nc2ccc(-n3ncc(-c4nc(C)no4)c3C(F)(F)F)cc2)cc1 |  |

Source: ChEMBL document CHEMBL4706718, “1,2,4-Oxadiazole-Bearing Pyrazoles as Metabolically Stable Modulators of Store-Operated Calcium Entry” (ACS Med Chem Lett, 2021)
